Sampled rows, rich in hits. Any-hit rate of the full collection: about 3.5%.
RGS4 pot: RGS4 potentiators or activators, primary screen, cell-based, HEK293 M3R inducible RGS4, calcium flux; B-score at 10 µM; carbachol calcium flux Fluo4; active compounds read low; hit rate 0.92% among 310,000;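 active = B-score of the integrated calcium signal more than 4 SD below the library mean, with starting fluorescence not abnormally high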;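 also: negative B-score means reduced calcium response which marks RGS4 activation or potentiation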
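Assay system: Inducible-RGS4 HEK293 cells carrying M3 receptor | Schedule: Compound preincubation 20 min at room temperature before agonist | Signal: Kinetic calcium fluorescence imaging with Fluo4-AM dye, 2 µM | Read-out basis: B score from integrated fluorescence ratio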
RGS4 inh: RGS4 inhibitors, primary screen, cell-based, HEK293 M3R inducible RGS4, calcium flux | Regulator of G-protein signaling 4 (Homo sapiens), P49798 | Fluo-4 calcium flux; active compounds read high; triggered by carbachol at its EC20 | B-score at 10 µM | hit rate 0.45% among 310,000;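 active = B-score, a plate-corrected calcium signal, over three deviations above library mean, with baseline fluorescence within five deviations of library mean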;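 also: RGS4 expression induced by doxycycline in cells with stable M3 receptor; B-score is computed from the integrated fluorescence ratio over baseline after carbachol; higher B-score means a larger calcium signal and so more RGS4 inhibition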
MrgX1 ag: agonists of human MrgX1 receptor, primary screen, HEK293 cells, Fluo-4 calcium flux. Fluo-4 calcium fluorescence, agonist mode; active compounds read high. AID 588627, 2011. B-score at 10 µM. hit rate 0.44% among 310,000;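 active = calcium response B-score plate-corrected fluorescence ratio at least 3 library SD, with starting fluorescence B-score inside 5 SD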
Target sequence (Q96LB2 whole entry, looked up): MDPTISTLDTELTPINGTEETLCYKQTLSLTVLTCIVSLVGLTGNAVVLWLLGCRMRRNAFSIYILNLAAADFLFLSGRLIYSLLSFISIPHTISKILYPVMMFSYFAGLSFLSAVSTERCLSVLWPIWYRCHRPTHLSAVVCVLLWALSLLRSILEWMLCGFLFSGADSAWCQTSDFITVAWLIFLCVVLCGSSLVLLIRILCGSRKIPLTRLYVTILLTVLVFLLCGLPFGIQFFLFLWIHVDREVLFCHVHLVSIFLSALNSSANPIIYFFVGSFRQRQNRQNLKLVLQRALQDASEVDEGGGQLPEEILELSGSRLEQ
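Test system: Stable human MrgX1 HEK293 cell line | Schedule: Overnight plating before 1 h dye loading | Read-out basis: Baseline-normalised fluorescence change ratio, B-scored | Detection: Kinetic calcium dye fluorescence, Fluo-4 NW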
MrgX1 allo act: positive allosteric modulators of MrgX1, primary screen, HEK293 cells, Fluo-4 calcium flux. Mas-related G-protein coupled receptor member X1 (Homo sapiens), Q96LB2. FDSS; active compounds read high. B-score at 10 µM. hit rate 0.63% among 310,000. AID 588675, 2011;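 active = plate-corrected calcium response at least 3 library SD above typical, normal starting fluorescence, not activating the receptor alone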;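 also: compound read alongside a low EC10 to EC30 dose of BAM8-22 agonist; peak minus trough fluorescence over baseline measured at the second addition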
MrgX1 antagonist: antagonists of human MrgX1 receptor, primary screen, HEK293 cells, Fluo-4 calcium flux; B-score at 10 µM; hit rate 1.3% among 310,000; BAM8-22 antagonism; active compounds read low; Mas-related G-protein coupled receptor member X1 (Homo sapiens), Q96LB2;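 active = calcium-response B-score plate-corrected more than 3 library SD below zero, starting fluorescence within 5 deviations, no agonist response on first addition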;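 also: peak minus trough fluorescence over baseline after final BAM8-22 challenge near maximal dose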
Starred values were filed as active, the others as inactive; i = inactive; nt = no result shown.

SMILES | RGS4 pot | RGS4 inh | MrgX1 ag | MrgX1 allo act | MrgX1 antagonist
Cc1ccc(O)c(N=Cc2cc(Cc3ccccc3)cc([N+](=O)[O-])c2O)c1 | -7.2* | i | nt | nt | nt
CC(SCc1ccccc1)C(=O)Nc1ccccc1-c1ccccc1 (stereo unspecified) | i | i | i | 12* | i
CCN(CC)N=Nc1ccc(C(=O)O)cc1 | i | i | i | i | -5.5*
COc1cccc(CN2CCN(Cc3ccon3)CC2CCO)c1 (stereo unspecified) | i | i | i | i | i
Cc1nn(C)cc1S(=O)(=O)NCc1ccc2c(c1)OCO2 | i | i | i | i | i
CN(Cc1nccn1C)C(=O)CC1C(=O)NCCN1Cc1cccc(Oc2ccccc2)c1 (stereo unspecified) | i | i | i | i | -5.2*
COc1ccc(OC)c2sc(N(CCCN(C)C)C(=O)c3ccc(S(=O)(=O)N4CCc5ccccc5C4)cc3)nc12 | -10* | i | i | i | -6.1*
COc1ccc(NC(=O)CSc2nnc(Cc3ccc(C)cc3)c(=O)n2N)cc1OC | i | i | i | i | i
Cc1c(Cl)c([N+](=O)[O-])nn1CCCC(=O)N1CCN(c2ccccc2)CC1 | i | i | i | i | -5.3*
O=C(c1ccco1)N1CCN(C(c2cccs2)c2nnnn2C2CCCCC2)CC1 (stereo unspecified) | -7.6* | i | i | i | i
Cc1c(Cl)c([N+](=O)[O-])nn1CCCC(=O)Nc1c(Cl)cccc1Cl | i | i | i | i | i
Cc1c(Cl)c([N+](=O)[O-])nn1CCCC(=O)Nc1c(C)n(C)n(-c2ccccc2)c1=O | -7.3* | i | i | i | i
Cc1ccc2nc(-c3ccccc3)nc(SC(C)C(=O)NCc3cccs3)c2c1 (stereo unspecified) | i | i | i | i | -7.3*
Cc1ccc(C(=O)N/C(=C\c2ccco2)C(=O)NCCN2CCOCC2)cc1 | i | i | i | i | i
COc1cc(C(=O)NCC(=O)OCc2ccccc2Cl)cc(OC)c1OC | i | i | i | i | i
Cc1onc(-c2ccccc2)c1C(=O)Nc1ncc([N+](=O)[O-])s1 | i | i | i | i | -4.5*
O=C1/C(=C/c2ccc(O)c(O)c2)SC(=S)N1Nc1ccccc1 | i | i | nt | nt | nt
O=C1N/C(=N\N=C\c2cccs2)SC1Cc1ccc(Cl)cc1 (stereo unspecified) | i | i | i | i | i
O=C(c1cccc([N+](=O)[O-])c1)N1CC2C3C=CC(C3)C2C1 (stereo unspecified) | i | i | i | i | i
O=C1Nc2ccc(S(=O)(=O)N3CCCC3)c3cccc1c23 | i | i | i | i | i
Cc1cc(/C=C\c2ccc3cc(N(C)C)ccc3[n+]2C)c(C)n1-c1ccccc1 | nt | nt | i | i | -9.7*
COc1ccc(OC)c(S(=O)(=O)Nc2c(C)n(C)n(-c3ccccc3)c2=O)c1 | i | i | i | i | i
Fc1ccc(C(CCCn2nnc(-c3cccnc3)n2)c2ccc(F)cc2)cc1 | -8.7* | i | i | i | i
COc1ccc(C(=O)C2CCCN(S(=O)(=O)N(C)C)C2)c(C)c1 (stereo unspecified) | i | i | i | i | i
O=[N+]([O-])c1ccc(O)c(/C=N/NC2=NS(=O)(=O)c3ccccc32)c1 | i | i | i | 8.5* | i
Cc1ccc(C(=O)Nc2nnc(S(=O)(=O)N3CCC(C)CC3)s2)cc1 | i | i | i | i | -6.4*
O=C(CSc1nc2ccccc2c(=O)n1Cc1ccco1)c1ccccc1 | i | i | i | i | i
O=[N+]([O-])c1ccc(N/N=C\c2cccnc2)nc1 | i | i | i | i | i
CCN(CC)c1ccc(NC(=O)COc2ccc(N(C)S(=O)(=O)c3cccs3)cc2)cc1 | i | i | i | 7.9* | i
